Experiment [1] has as its system Rattus norvegicus. As to the kind of experiment: Ex vivo receptor occupancy of CRF1 receptor in Sprague-Dawley rat brain parietal assessed as inhibition of [125I]sauvagine binding at 10 mg/kg, po after 90 mins by autoradiography. In kind it is functional. The following applies: 1.5 h.
Experiment [2] relates to Rattus norvegicus. Nature of the experiment: Anxiolytic activity in Sprague-Dawley rat assessed as decrease in exit latency at 10 mg/kg, po after 60 mins by defensive withdrawal test. It counts as functional, organism-based. On the set-up: dose 10 mg/kg.
Experiment [3] is described as follows: Displacement of [125I]sauvagine from CRF2 receptor in porcine choroid plexus homogenate by binding titration assay. It counts as tissue-based, Sus scrofa. The method in brief: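 Porcine choroid plexus homogenate; inhibition of [125I]-sauvagine binding measured in a titration format.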
Background: Displacement assays read how much labelled ligand stays bound in the presence of the test substance.

Activity calls are given as the source filed them. No cut-off for these calls is given here.

As a reminder, the inhibition in vivo is the share of the control response that was lost under treatment. Regarding `COCC(COC)Nc1nc(C)nc2c(-c3ccc(Cl)cc3Cl)c(C)nn12`, the inhibition in vivo at 10 mg/kg with Rattus norvegicus [1] is 89%. Besides, the outcome in the experiment with Rattus norvegicus [2] was Active.

What is called IC50 is the concentration that gives 50% inhibition. A high value points to weaker potency. In experiment [3], `CC[C@H](C)[C@H](NC(=O)[C@@H](NC(=O)[C@H](CC(=O)O)NC(=O)[C@H](CC(C)C)NC(=O)[C@H](CC(C)C)NC(=O)[C@H](CC(C)C)NC(=O)[C@H](CCCN=C(N)N)NC(=O)[C@H](CC(N)=O)NC(=O)[C@H](CC(N)=O)NC(=O)[C@H](C)NC(=O)[C@H](C)NC(=O)[C@H](CCC(N)=O)NC(=O)[C@H](CCC(N)=O)NC(=O)[C@H](CCCCN)NC(=O)[C@H](CCC(=O)O)NC(=O)[C@H](CCCCN)NC(=O)[C@H](CCC(=O)O)NC(=O)[C@H](CCC(N)=O)NC(=O)[C@H](CCCCN)NC(=O)[C@H](CCC(=O)O)NC(=O)[C@@H](NC(=O)[C@H](CCC(=O)O)NC(=O)[C@@H](NC(=O)[C@H](CCSC)NC(=O)[C@H](CCCCN)NC(=O)[C@H](CCCN=C(N)N)NC(=O)[C@H](CC(C)C)NC(=O)[C@H](CC(C)C)NC(=O)[C@H](CCC(=O)O)NC(=O)[C@H](CC(C)C)NC(=O)[C@H](CO)NC(=O)[C@H](CC(C)C)NC(=O)[C@H](CC(=O)O)NC(=O)[C@@H](NC(=O)[C@H](CO)NC(=O)[C@@H](NC(=O)[C@@H]1CCCN1C(=O)[C@@H]1CCCN1C(=O)CNC(=O)[C@@H]1CCC(=O)N1)[C@@H](C)CC)[C@@H](C)CC)[C@@H](C)CC)[C@@H](C)CC)[C@@H](C)O)C(=O)O` [SAUVAGINE] registered an IC50 of 0.58 nM.

Values taken from ChEMBL document CHEMBL1154735, “A strategy to minimize reactive metabolite formation: discovery of (S)-4-(1-cyclopropyl-2-methoxyethyl)-6-[6-(difluoromethoxy)-2,5-dimethylpyridin-3-ylamino]-5-oxo-4,5-dihydropyrazine-2-carbonitrile as a potent, orally bioavailable corticotropin-releasing factor-1 receptor antagonist” (J Med Chem, 2009).
